Laboratory results as given in ChEMBL document CHEMBL1154352, “Toll-like receptor 7 selective synthetic oligoribonucleotide agonists: synthesis and structure-activity relationship studies” (J Med Chem, 2009).
The source made the active and inactive calls. The calls are words filed in the database; no cut-off is given here.

Assays:
PBMC [1] = assay: Immunomodulatory activity in human PBMC assessed as induction of IL12 at 100 ug/ml after 24 hrs; type: functional, cell-based
How it was run: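 Human PBMCs plated at 5 × 10^6 cells/mL; compounds dissolved in PBS added at various concentrations, 37 °C for 24 h. Supernatant cytokines/chemokines quantified with human Luminex multiplex kit.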

[2] = molecular target: T1, Toll-like receptor 8 (Homo sapiens) (UniProt Q9NR97); assay: Activation of human TLR8 expressed in HEK293XL assessed as fold induction of NF-kappaB activity at 50 ug/ml after 18 hrs by reporter gene assay relative to control
T1 sequence (whole entry): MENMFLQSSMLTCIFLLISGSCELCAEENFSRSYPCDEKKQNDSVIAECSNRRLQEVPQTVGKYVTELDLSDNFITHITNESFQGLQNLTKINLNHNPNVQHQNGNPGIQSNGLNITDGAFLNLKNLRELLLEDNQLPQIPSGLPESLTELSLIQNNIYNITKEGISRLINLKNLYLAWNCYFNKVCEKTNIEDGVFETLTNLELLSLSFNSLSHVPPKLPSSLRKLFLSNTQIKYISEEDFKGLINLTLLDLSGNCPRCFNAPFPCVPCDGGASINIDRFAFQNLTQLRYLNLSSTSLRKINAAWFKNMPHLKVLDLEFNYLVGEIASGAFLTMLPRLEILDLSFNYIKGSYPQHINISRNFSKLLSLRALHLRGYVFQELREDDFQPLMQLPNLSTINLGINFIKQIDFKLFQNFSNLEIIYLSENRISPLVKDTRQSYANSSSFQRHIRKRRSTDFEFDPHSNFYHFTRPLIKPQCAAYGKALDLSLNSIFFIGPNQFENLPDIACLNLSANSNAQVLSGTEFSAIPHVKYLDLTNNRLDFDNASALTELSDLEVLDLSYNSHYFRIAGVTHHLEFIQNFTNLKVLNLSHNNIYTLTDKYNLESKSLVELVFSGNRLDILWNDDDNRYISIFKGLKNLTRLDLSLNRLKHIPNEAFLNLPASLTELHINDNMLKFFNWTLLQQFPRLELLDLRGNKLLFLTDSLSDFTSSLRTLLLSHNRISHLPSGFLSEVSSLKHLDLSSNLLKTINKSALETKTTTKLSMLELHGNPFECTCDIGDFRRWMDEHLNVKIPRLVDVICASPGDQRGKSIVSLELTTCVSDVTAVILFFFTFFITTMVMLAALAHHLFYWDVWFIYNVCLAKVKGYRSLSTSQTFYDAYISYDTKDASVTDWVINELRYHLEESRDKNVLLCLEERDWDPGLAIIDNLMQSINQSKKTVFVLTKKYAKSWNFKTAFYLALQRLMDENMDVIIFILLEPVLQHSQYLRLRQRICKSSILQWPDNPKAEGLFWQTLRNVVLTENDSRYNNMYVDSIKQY
How it was run: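 HEK293 cells stably expressing human TLR7 or TLR8, transiently transfected with SEAP reporter plasmid; medium replaced, SIMRA compounds added, 18 h incubation. Supernatant SEAP measured by QuantiBlue; expressed as fold increase in NF-κB activity over PBS control. Tabulated data at 50 μg/mL, representative of three independent experiments.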

[3] = molecular target: Toll-like receptor 3 (Homo sapiens) (UniProt O15455); assay: Activation of human TLR3 expressed in HEK293 assessed as induction of NF-kappaB activity reporter gene assay; type: cell-based
Homo sapiens = species on record: Homo sapiens; assay: Ratio of human TLR7 activity to human TLR8 activity
How it was run: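 TLR7/TLR8 ratio computed from fold NF-κB (SEAP reporter) activation in HEK293 cells stably expressing human TLR7 versus TLR8, compounds at 50 μg/mL, 18 h exposure; representative of three independent experiments.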

Splenocyte [4] = assay: Immunomodulatory activity in C57BL/6 mouse splenocytes bearing TLR7 receptor assessed as IL12 release at 100 ug/ml after 24 hrs by ELISA; type: functional, cell-based
How it was run: (§1)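 C57BL/6 splenocytes in RPMI 1640 with 10% FBS, penicillin/streptomycin, 2 mM L-glutamine, plated at 5 × 10^6 cells/mL; compounds in PBS added, 37 °C for 24 h. Supernatant IL-12 and IL-6 by ELISA; representative of three independent experiments.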

PBMC [5] = assay: Immunomodulatory activity in human PBMC assessed as induction of IFN-alpha at 100 ug/ml after 24 hrs
[6] = Metabolic stability in human serum assessed as full length product remaining after 10 mins by HPLC; type: ADME, cell-free; details: read-out: Stability
How it was run: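 About 0.5 A260 units compound in 1% human serum in PBS, 37 °C; aliquot taken at 10 min, analysed by anion-exchange HPLC for percent intact full-length product.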

Splenocyte [7] = assay: Immunomodulatory activity in C57BL/6 mouse splenocytes bearing TLR7 receptor assessed as IL6 release at 100 ug/ml after 24 hrs by ELISA; type: functional, cell-based; how it was run: as §1

Sequence of Toll-like receptor 3 (Homo sapiens) (O15455 whole entry): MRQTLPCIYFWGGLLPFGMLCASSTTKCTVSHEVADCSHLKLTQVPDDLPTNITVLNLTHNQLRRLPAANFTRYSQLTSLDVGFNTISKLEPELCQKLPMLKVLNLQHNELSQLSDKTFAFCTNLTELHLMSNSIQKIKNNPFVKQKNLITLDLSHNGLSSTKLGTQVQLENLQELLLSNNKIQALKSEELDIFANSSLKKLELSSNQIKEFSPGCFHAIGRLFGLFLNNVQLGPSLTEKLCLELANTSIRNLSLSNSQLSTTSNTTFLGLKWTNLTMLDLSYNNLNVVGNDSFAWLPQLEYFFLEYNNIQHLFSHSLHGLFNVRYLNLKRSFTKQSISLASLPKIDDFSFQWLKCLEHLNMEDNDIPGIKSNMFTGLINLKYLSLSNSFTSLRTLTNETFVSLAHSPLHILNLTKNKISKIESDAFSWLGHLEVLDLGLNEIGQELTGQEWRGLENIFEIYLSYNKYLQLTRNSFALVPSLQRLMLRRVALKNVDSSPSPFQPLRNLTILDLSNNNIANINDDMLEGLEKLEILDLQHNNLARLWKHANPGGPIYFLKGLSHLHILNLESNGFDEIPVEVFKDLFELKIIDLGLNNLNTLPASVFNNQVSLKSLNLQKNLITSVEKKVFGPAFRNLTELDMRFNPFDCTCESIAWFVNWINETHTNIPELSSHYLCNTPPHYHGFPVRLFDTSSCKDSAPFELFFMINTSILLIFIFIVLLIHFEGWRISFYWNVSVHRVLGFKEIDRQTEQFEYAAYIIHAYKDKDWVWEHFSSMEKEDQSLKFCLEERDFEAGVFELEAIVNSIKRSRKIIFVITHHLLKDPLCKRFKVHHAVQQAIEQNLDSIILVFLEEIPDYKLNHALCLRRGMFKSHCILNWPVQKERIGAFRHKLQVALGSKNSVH

| SMILES | Activity (PBMC [1]) [pg/mL] | fold change (FC) [2] | Activity [3] | Ratio (Homo sapiens) | Activity (Splenocyte [4]) | IFN-alpha (PBMC [5]) [pg/mL] | remaining at 10 min [6] [%] | Activity (Splenocyte [7]) |
| --- | --- | --- | --- | --- | --- | --- | --- | --- |
| Nc1ccn([C@@H]2O[C@H](COP(=O)(S)O[C@H]3[C@@H](O)[C@H](n4cnc5c(N)ncnc54)O[C@@H]3CO)[C@@H](OP(=O)(S)OC[C@H]3O[C@@H](n4ccc(=O)[nH]c4=O)[C@H](O)[C@@H]3OP(=O)(S)OC[C@H]3O[C@@H](n4ccc5c(=O)[nH]c(N)nc54)[C@H](O)[C@@H]3OP(=O)(S)OC[C@H]3O[C@@H](n4ccc(N)nc4=O)[C@H](O)[C@@H]3OP(=O)(S)OC[C@H]3O[C@@H](n4ccc5c(=O)[nH]c(N)nc54)[C@H](O)[C@@H]3OP(=O)(S)OC[C@H]3O[C@@H](n4cnc5c(N)ncnc54)[C@H](O)[C@@H]3OP(=O)(S)OC[C@H]3O[C@@H](n4ccc5c(=O)[nH]c(N)nc54)[C@H](O)[C@@H]3OP(=O)(S)OC[C@H]3O[C@@H](n4ccc(N)nc4=O)[C@H](O)[C@@H]3OP(=O)(S)OC[C@H]3O[C@@H](n4ccc(=O)[nH]c4=O)[C@H](O)[C@@H]3OP(=O)(S)OC[C@H]3O[C@@H](n4ccc(=O)[nH]c4=O)[C@H](O)[C@@H]3OP(=O)(S)OCC(O)COP(=O)(S)O[C@H]3[C@@H](O)[C@H](n4ccc(=O)[nH]c4=O)O[C@@H]3COP(=O)(S)O[C@H]3[C@@H](O)[C@H](n4ccc(=O)[nH]c4=O)O[C@@H]3COP(=O)(S)O[C@H]3[C@@H](O)[C@H](n4ccc(N)nc4=O)O[C@@H]3COP(=O)(S)O[C@H]3[C@@H](O)[C@H](n4ccc5c(=O)[nH]c(N)nc54)O[C@@H]3COP(=O)(S)O[C@H]3[C@@H](O)[C@H](n4cnc5c(N)ncnc54)O[C@@H]3COP(=O)(S)O[C@H]3[C@@H](O)[C@H](n4ccc5c(=O)[nH]c(N)nc54)O[C@@H]3COP(=O)(S)O[C@H]3[C@@H](O)[C@H](n4ccc(N)nc4=O)O[C@@H]3COP(=O)(S)O[C@H]3[C@@H](O)[C@H](n4ccc5c(=O)[nH]c(N)nc54)O[C@@H]3COP(=O)(S)O[C@H]3[C@@H](O)[C@H](n4ccc(=O)[nH]c4=O)O[C@@H]3COP(=O)(S)O[C@H]3[C@@H](O)[C@H](n4ccc(N)nc4=O)O[C@@H]3COP(=O)(S)O[C@H]3[C@@H](O)[C@H](n4cnc5c(N)ncnc54)O[C@@H]3CO)[C@H]2O)c(=O)n1 (some centres undefined) | 487 | 1.7 | inactive | 15.9 | Active | 131 | 71 | Active |
| Nc1ccn([C@@H]2O[C@H](COP(=O)(S)O[C@H]3[C@@H](O)[C@H](n4cnc5c(N)ncnc54)O[C@@H]3COP(=O)(S)O[C@H]3[C@@H](O)[C@H](n4cnc5c(N)ncnc54)O[C@@H]3CO)[C@@H](OP(=O)(S)OC[C@H]3O[C@@H](n4ccc(=O)[nH]c4=O)[C@H](O)[C@@H]3OP(=O)(S)OC[C@H]3O[C@@H](n4ccc5c(=O)[nH]c(N)nc54)[C@H](O)[C@@H]3OP(=O)(S)OC[C@H]3O[C@@H](n4cnc5c(N)ncnc54)[C@H](O)[C@@H]3OP(=O)(S)OC[C@H]3O[C@@H](n4ccc(N)nc4=O)[C@H](O)[C@@H]3OP(=O)(S)OC[C@H]3O[C@@H](n4ccc5c(=O)[nH]c(N)nc54)[C@H](O)[C@@H]3OP(=O)(S)OC[C@H]3O[C@@H](n4ccc(N)nc4=O)[C@H](O)[C@@H]3OP(=O)(S)OC[C@H]3O[C@@H](n4ccc(=O)[nH]c4=O)[C@H](O)[C@@H]3OP(=O)(S)OC[C@H]3O[C@@H](n4ccc5c(=O)[nH]c(N)nc54)[C@H](O)[C@@H]3OP(=O)(S)OCC(O)COP(=O)(S)O[C@H]3[C@@H](O)[C@H](n4ccc5c(=O)[nH]c(N)nc54)O[C@@H]3COP(=O)(S)O[C@H]3[C@@H](O)[C@H](n4ccc(=O)[nH]c4=O)O[C@@H]3COP(=O)(S)O[C@H]3[C@@H](O)[C@H](n4ccc(N)nc4=O)O[C@@H]3COP(=O)(S)O[C@H]3[C@@H](O)[C@H](n4ccc5c(=O)[nH]c(N)nc54)O[C@@H]3COP(=O)(S)O[C@H]3[C@@H](O)[C@H](n4ccc(N)nc4=O)O[C@@H]3COP(=O)(S)O[C@H]3[C@@H](O)[C@H](n4cnc5c(N)ncnc54)O[C@@H]3COP(=O)(S)O[C@H]3[C@@H](O)[C@H](n4ccc5c(=O)[nH]c(N)nc54)O[C@@H]3COP(=O)(S)O[C@H]3[C@@H](O)[C@H](n4ccc(=O)[nH]c4=O)O[C@@H]3COP(=O)(S)O[C@H]3[C@@H](O)[C@H](n4ccc(N)nc4=O)O[C@@H]3COP(=O)(S)O[C@H]3[C@@H](O)[C@H](n4cnc5c(N)ncnc54)O[C@@H]3COP(=O)(S)O[C@H]3[C@@H](O)[C@H](n4cnc5c(N)ncnc54)O[C@@H]3CO)[C@H]2O)c(=O)n1 (some centres undefined) | 154 | 0.4 | inactive | 46 | Active | 0 | 84 | Active |
| Nc1ccn([C@@H]2O[C@H](COP(=O)(S)O[C@H]3[C@@H](O)[C@H](n4cnc5c(N)ncnc54)O[C@@H]3COP(=O)(S)O[C@H]3[C@@H](O)[C@H](n4ccc5c(=O)[nH]c(N)nc54)O[C@@H]3COP(=O)(S)O[C@H]3[C@@H](O)[C@H](n4ccc(=O)[nH]c4=O)O[C@@H]3COP(=O)(S)O[C@H]3[C@@H](O)[C@H](n4ccc5c(=O)[nH]c(N)nc54)O[C@@H]3COP(=O)(S)O[C@H]3[C@@H](O)[C@H](n4cnc5c(N)ncnc54)O[C@@H]3COP(=O)(S)O[C@H]3[C@@H](O)[C@H](n4cnc5c(N)ncnc54)O[C@@H]3CO)[C@@H](OP(=O)(S)OC[C@H]3O[C@@H](n4ccc5c(=O)[nH]c(N)nc54)[C@H](O)[C@@H]3OP(=O)(S)OC[C@H]3O[C@@H](n4cnc5c(N)ncnc54)[C@H](O)[C@@H]3OP(=O)(S)OC[C@H]3O[C@@H](n4ccc(=O)[nH]c4=O)[C@H](O)[C@@H]3OP(=O)(S)OC[C@H]3O[C@@H](n4ccc(=O)[nH]c4=O)[C@H](O)[C@@H]3OP(=O)(S)OCC(O)COP(=O)(S)O[C@H]3[C@@H](O)[C@H](n4ccc(=O)[nH]c4=O)O[C@@H]3COP(=O)(S)O[C@H]3[C@@H](O)[C@H](n4ccc(=O)[nH]c4=O)O[C@@H]3COP(=O)(S)O[C@H]3[C@@H](O)[C@H](n4cnc5c(N)ncnc54)O[C@@H]3COP(=O)(S)O[C@H]3[C@@H](O)[C@H](n4ccc5c(=O)[nH]c(N)nc54)O[C@@H]3COP(=O)(S)O[C@H]3[C@@H](O)[C@H](n4ccc(N)nc4=O)O[C@@H]3COP(=O)(S)O[C@H]3[C@@H](O)[C@H](n4cnc5c(N)ncnc54)O[C@@H]3COP(=O)(S)O[C@H]3[C@@H](O)[C@H](n4ccc5c(=O)[nH]c(N)nc54)O[C@@H]3COP(=O)(S)O[C@H]3[C@@H](O)[C@H](n4ccc(=O)[nH]c4=O)O[C@@H]3COP(=O)(S)O[C@H]3[C@@H](O)[C@H](n4ccc5c(=O)[nH]c(N)nc54)O[C@@H]3COP(=O)(S)O[C@H]3[C@@H](O)[C@H](n4cnc5c(N)ncnc54)O[C@@H]3COP(=O)(S)O[C@H]3[C@@H](O)[C@H](n4cnc5c(N)ncnc54)O[C@@H]3CO)[C@H]2O)c(=O)n1 (some centres undefined) | 400 | 0.8 | inactive | 21.9 | Active | 254 | 90 | Active |
